In ChEMBL document CHEMBL1147063, “Diazonamide toxins reveal an unexpected function for ornithine delta-amino transferase in mitotic cell division” (2007):
Calls of active or inactive are those of the source. No cut-off for these calls is given here.

How the values were obtained:
HeLa [1] = assay: Cell cycle arrest in human HeLa cells by accumulation at 2N stage at 30 nM after 24 hrs; format: functional
How it was run: (§1)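 HeLa cells exposed to 30 nM compound for the indicated times. DNA content measured by FACS to score 2N versus tetraploid (4N) populations.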

HeLa [2] = assay: Cell cycle arrest in human HeLa cells by accumulation at 4N stage at 30 nM after 24 hrs; format: functional; how it was run: as §1
HeLa [3] = assay: Cell cycle arrest in human HeLa cells assessed as phosphorylated histone H3 level at 30 nM after 24 hrs; format: functional, cell-based
How it was run: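 HeLa cells dosed with 30 nM compound for a time course. Cell extracts immunoblotted for phosphorylated histone H3 as mitotic marker, with actin as loading reference.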

HeLa [4] = assay: Cell cycle arrest in human HeLa cells assessed as abnormal spindle structure formation at 30 nM after 24 hrs; format: functional, cell-based
How it was run: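 HeLa cells grown 24 h with or without 30 nM compound, then fixed in 4% formaldehyde. Stained with anti-α-tubulin monoclonal (1:1,000) and DAPI; spindle and nuclear morphology imaged by confocal microscopy. Abnormal mono-/multipolar spindles and multinucleate cells counted as a percentage of cells.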

[5] = biological target: T1, Ornithine aminotransferase, mitochondrial (Mus musculus) (UniProt P29758); assay: Inhibition of ornithine delta-amino transferase activity in mouse liver mitochondria
T1 sequence (whole entry): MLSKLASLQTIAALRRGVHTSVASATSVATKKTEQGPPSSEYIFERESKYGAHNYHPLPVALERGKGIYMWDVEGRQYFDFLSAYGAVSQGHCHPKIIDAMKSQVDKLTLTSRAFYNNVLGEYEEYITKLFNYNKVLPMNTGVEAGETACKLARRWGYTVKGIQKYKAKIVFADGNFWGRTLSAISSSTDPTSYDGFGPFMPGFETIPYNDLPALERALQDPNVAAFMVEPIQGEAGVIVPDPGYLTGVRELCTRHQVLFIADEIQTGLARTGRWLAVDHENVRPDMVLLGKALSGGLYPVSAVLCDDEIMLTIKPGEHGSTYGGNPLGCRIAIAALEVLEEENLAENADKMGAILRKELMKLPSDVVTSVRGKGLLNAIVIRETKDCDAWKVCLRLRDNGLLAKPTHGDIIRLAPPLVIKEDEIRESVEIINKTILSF
How it was run: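 Crude OAT prepared from mouse liver. Enzyme added last with a compound dilution series; shaken at 37°C for 20 min. Δ¹-pyrroline-5-carboxylate detected by reaction with o-aminobenzaldehyde; absorbance read at 443.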

U2OS = assay: Cell cycle arrest in human U2OS cells assessed as abnormal spindle structure formation at 30 nM after 16 hrs; format: functional, cell-based
HeLa [6] = assay: Antimitotic activity in human HeLa cells; format: functional, cell-based
[7] = Binding affinity to tubulin
[8] = biological target: T2, Ornithine aminotransferase, mitochondrial (Homo sapiens) (UniProt P04181); assay: Binding affinity to ornithine delta-amino transferase in human HeLa cells by silver stained SDS/PAGE method; format: cell-based
T2 sequence (whole entry): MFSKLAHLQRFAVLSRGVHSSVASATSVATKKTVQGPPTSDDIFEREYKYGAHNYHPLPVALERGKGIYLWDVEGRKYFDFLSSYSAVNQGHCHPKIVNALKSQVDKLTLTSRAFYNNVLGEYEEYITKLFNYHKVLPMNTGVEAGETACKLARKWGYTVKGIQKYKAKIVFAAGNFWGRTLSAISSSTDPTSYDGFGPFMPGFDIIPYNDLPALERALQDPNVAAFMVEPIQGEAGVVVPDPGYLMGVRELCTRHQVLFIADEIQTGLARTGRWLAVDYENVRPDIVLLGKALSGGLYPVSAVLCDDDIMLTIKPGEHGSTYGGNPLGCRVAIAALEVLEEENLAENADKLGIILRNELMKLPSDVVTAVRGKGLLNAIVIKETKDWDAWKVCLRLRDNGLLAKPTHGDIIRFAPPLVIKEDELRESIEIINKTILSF
How it was run: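 HeLa nuclear extract, dialysed into buffer B (20 mM Hepes-KOH pH 7.5, 10 mM KCl, 1.5 mM MgCl₂, EDTA, EGTA, DTT, PMSF, plus 150 mM NaCl) with 0.1% Nonidet P-40. Extract fractionated on Hitrap Q anion exchange; fractions incubated overnight at 4°C with biotinylated probe precoupled to avidin agarose. Bound proteins resolved by silver-stained SDS/PAGE; specific ~50 kDa bands identified by mass spectrometry.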

Xenopus = assay: Effect on RanGTP L43E mutant-stimulated microtubule aster formations in Xenopus egg extract
[9] = tested on: Ornithine aminotransferase, mitochondrial (Xenopus laevis); assay: Binding affinity to ornithine delta-amino transferase in RanGTP L43E mutant pre-treated Xenopus egg extracts; details: egg extract

What does the source list for [H][C@]12Nc3c4cccc3[C@]13C1=C(N=C(O1)[C@H](C(C)C)NC(=O)[C@@H](NC(=O)[C@@H](O)C(C)C)Cc1ccc(c3c1)O2)c1nc(Cl)c(o1)-c1c(Cl)[nH]c2cccc-4c12 [DIAZONAMIDE A]?
Activity (HeLa [1]): 6.9%; Activity (HeLa [2]): 85.69%

For CC(C)[C@H](O)C(=O)N[C@H]1Cc2ccc3c(c2)[C@]24C5=C(N=C(O5)[C@H](C(C)C)NC1=O)c1nc(Cl)c(o1)-c1c(Cl)[nH]c5cccc(c15)-c1cccc2c1N[C@@H]4O3, which Activity (HeLa [3]) is on record?
The Activity was “Active”.

What about the Activity (HeLa [4]) of the same molecule?
The Activity was “Active”.

What about the Activity [5] of the same molecule?
The Activity was “inactive”.

What about the Activity (U2OS) of the same molecule?
Its Activity is “Active”.

With CC(CCCCNC(=O)CCCC[C@@H]1SC[C@@H]2NC(=O)N[C@@H]21)[C@H](O)C(=O)N[C@H]1Cc2ccc3c(c2)[C@]24C5=C(N=C(O5)[C@H](C(C)C)NC1=O)c1nc(Cl)c(o1)-c1c(Cl)[nH]c5cccc(c15)-c1cccc2c1O[C@@H]4O3 (stereo partly specified) as the molecule, how does the Activity (HeLa [6]) read?
Its Activity is “Active”.

What about the Activity [7] of the same molecule?
The Activity was “inactive”.

What about the Activity [8] of the same molecule?
Its Activity is “Active”.

And the Activity [5]?
The Activity was “inactive”.

What about the Activity (Xenopus) of the same molecule?
Its Activity is “Active”.

And the Activity [9]?
The Activity was “inactive”.

Which Activity [7] does the source give for CC(CCCCNC(=O)CCCC[C@@H]1SC[C@@H]2NC(=O)N[C@@H]21)[C@H](O)C(=O)N[C@H]1Cc2ccc3c(c2)[C@]2(C4=C(c5nc(Cl)c(-c6c(Cl)[nH]c7ccccc67)o5)N=C(O4)[C@H](C(C)C)NC1=O)c1ccccc1O[C@@H]2O3 (stereo partly specified) here?
The Activity was “inactive”.

And the Activity [8]?
The Activity was “inactive”.

For CC(C)[C@H](O)C(=O)N[C@H]1Cc2ccc3c(c2)[C@]24C5=C(N=C(O5)[C@H](C(C)C)NC1=O)c1nc(Cl)c(o1)-c1c(Cl)[nH]c5cccc(c15)-c1cccc2c1O[C@@H]4O3, which Activity [5] is on record?
The Activity was “inactive”.

For C#CC(N)CCC(=O)O (stereo unspecified), which Activity [5] is on record?
The Activity was “Active”.
